Key:
[1] = molecular target: T1, Serine/threonine-protein kinase ICK (Homo sapiens) (UniProt Q9UPZ9); test: Inhibition of ICK at 1 uM
T1 sequence (whole entry): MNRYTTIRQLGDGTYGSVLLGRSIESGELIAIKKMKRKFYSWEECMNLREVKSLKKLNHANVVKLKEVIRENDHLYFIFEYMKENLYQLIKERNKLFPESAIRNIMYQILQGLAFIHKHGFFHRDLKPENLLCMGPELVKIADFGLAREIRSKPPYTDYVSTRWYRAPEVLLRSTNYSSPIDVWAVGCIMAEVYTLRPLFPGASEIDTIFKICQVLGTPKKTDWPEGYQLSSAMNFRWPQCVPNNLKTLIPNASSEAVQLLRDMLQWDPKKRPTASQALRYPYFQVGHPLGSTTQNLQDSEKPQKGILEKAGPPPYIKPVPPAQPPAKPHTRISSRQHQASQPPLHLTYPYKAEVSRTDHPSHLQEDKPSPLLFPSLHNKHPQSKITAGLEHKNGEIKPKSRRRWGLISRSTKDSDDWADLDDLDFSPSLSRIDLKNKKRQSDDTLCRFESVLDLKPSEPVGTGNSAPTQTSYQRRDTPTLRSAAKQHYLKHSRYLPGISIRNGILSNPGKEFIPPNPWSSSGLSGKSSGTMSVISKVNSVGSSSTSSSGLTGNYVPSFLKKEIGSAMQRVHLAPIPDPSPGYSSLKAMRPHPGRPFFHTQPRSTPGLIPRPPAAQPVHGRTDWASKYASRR

[2] = molecular target: Myosin light chain kinase, smooth muscle (Homo sapiens) (UniProt Q15746); test: Inhibition of MLCK at 1 uM
Myosin light chain kinase, smooth muscle (Homo sapiens), sequence (Q15746 whole entry): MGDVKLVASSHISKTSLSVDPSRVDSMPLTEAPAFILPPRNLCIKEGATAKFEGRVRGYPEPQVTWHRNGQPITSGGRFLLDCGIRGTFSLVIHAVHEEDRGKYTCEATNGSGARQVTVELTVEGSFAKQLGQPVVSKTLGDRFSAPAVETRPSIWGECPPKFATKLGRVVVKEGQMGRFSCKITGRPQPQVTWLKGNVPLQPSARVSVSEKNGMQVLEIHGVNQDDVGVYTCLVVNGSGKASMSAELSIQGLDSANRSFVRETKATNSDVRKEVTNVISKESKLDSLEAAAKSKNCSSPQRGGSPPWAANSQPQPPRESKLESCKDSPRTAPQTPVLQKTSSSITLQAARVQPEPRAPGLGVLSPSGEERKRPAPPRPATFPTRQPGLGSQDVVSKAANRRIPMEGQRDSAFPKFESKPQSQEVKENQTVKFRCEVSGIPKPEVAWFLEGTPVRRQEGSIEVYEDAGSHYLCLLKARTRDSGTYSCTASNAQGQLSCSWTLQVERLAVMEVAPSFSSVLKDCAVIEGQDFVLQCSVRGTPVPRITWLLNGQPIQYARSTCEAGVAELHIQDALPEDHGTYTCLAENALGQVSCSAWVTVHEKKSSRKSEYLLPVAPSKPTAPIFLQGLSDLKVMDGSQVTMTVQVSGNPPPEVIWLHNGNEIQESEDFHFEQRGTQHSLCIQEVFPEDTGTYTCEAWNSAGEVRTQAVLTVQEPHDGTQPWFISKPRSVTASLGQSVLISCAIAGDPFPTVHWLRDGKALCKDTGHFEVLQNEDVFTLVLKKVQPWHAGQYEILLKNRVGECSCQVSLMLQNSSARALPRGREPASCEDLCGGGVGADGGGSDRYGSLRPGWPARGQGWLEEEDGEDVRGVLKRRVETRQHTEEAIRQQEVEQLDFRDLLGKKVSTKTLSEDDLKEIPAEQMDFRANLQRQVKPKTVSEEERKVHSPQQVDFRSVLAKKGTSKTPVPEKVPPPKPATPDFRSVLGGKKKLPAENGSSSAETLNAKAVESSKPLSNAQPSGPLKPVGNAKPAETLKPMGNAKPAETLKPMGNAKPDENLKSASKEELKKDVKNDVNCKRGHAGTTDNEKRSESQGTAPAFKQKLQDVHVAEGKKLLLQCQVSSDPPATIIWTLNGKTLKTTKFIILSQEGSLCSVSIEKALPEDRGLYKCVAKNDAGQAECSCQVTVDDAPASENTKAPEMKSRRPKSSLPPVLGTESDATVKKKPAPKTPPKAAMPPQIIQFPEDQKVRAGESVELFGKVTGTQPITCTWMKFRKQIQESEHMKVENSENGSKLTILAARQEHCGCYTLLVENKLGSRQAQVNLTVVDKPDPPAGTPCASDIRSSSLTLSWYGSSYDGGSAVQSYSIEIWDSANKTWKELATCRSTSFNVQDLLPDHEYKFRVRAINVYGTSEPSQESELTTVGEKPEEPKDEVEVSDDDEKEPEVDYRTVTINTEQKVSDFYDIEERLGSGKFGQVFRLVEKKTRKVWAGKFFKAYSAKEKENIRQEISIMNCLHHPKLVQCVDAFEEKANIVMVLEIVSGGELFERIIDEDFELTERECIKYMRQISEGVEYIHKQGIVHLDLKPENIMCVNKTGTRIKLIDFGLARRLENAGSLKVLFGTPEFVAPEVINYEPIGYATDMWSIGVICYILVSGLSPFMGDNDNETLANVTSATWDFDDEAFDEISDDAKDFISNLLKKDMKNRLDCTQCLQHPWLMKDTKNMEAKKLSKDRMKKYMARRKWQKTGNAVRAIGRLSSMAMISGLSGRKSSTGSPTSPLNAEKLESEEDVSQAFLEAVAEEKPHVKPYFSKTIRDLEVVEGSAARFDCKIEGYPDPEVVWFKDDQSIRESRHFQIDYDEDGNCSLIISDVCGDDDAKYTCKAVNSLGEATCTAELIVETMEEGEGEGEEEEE

[3] = molecular target: Ephrin type-A receptor 2 (Homo sapiens) (UniProt P29317); test: Inhibition of EPHA2 at 1 uM
In short: (§1)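 Single-concentration screen using Ambit Bioscience KINOMEscan technology across a panel of 250–400 kinases. Per-kinase inhibition from this screen was summarized as S(90), the fraction of kinases inhibited by more than 90%.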

[4] = molecular target: T2, Cyclin-dependent kinase-like 2 (Homo sapiens) (UniProt Q92772); test: Inhibition of CDKL2 at 1 uM
T2 sequence (whole entry): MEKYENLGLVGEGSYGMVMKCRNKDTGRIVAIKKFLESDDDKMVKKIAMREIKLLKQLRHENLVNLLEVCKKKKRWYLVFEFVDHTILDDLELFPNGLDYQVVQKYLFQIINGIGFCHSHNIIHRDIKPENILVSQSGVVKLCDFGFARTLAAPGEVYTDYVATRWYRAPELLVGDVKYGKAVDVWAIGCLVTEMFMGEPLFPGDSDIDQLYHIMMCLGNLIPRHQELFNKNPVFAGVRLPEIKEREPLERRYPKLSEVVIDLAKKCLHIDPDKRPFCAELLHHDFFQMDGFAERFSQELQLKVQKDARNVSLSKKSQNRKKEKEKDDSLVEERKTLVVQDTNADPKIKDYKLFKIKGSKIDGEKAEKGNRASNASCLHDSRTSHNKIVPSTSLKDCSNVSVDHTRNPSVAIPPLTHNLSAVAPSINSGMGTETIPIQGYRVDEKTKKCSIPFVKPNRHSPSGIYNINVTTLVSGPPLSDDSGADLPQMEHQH

[5] = molecular target: Epidermal growth factor receptor (Homo sapiens) (UniProt P04626+P00533+Q15303+P21860); test: Inhibition of EGFR E746-A750del mutant at 1 uM; assay type: protein assay; in short: as §1
[6] = molecular target: T3, Myosin light chain kinase family member 4 (Homo sapiens) (UniProt Q86YV6); test: Inhibition of SgK085 at 1 uM
T3 sequence (whole entry): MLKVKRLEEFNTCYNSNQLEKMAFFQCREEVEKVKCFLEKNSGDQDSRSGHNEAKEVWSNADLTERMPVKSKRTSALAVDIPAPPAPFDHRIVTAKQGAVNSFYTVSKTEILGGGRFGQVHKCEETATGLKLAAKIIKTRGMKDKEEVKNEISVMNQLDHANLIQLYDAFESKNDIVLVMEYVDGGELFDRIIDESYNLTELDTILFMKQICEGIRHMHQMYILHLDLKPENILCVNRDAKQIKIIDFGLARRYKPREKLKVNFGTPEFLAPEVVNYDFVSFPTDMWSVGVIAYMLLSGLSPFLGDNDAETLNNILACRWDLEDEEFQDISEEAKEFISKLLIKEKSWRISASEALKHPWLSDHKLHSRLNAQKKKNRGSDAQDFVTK

[7] = molecular target: Tyrosine-protein kinase receptor UFO (Homo sapiens) (UniProt P30530); test: Inhibition of AXL at 1 uM
In short: (§2)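 Ambit KINOMEscan screen at a single concentration across a 250–400 kinase panel, recorded as percent inhibition. Selectivity was expressed as S(90), the fraction of kinases inhibited >90%.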

[8] = molecular target: Cyclin-dependent kinase 8 (Homo sapiens) (UniProt P49336); test: Inhibition of CDK8 at 1 uM
Cyclin-dependent kinase 8 (Homo sapiens), sequence (P49336 whole entry): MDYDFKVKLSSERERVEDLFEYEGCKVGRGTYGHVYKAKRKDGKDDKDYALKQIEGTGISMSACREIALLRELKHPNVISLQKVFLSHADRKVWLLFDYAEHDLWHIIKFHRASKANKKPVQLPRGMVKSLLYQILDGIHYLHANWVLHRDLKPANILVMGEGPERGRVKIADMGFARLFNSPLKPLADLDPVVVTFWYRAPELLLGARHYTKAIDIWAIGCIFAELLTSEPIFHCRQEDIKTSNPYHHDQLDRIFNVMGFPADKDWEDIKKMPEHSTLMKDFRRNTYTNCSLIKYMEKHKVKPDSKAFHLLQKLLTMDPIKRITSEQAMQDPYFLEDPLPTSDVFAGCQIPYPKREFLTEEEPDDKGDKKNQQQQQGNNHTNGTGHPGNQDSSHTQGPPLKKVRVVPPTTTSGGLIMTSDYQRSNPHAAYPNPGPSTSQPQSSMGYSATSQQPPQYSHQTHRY

[9] = molecular target: MAP/microtubule affinity-regulating kinase 3 (Homo sapiens) (UniProt P27448); test: Inhibition of MARK3 at 1 uM
In short: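 Kinase-panel screen using KINOMEscan technology, with 250–400 kinases per panel. Each compound was tested at a single concentration, and inhibition of each kinase was recorded. Selectivity was summarised as S(90), the fraction of kinases inhibited by more than 90%.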

[10] = molecular target: Tyrosine-protein kinase FRK (Homo sapiens) (UniProt P42685); test: Inhibition of FRK at 1 uM
Tyrosine-protein kinase FRK (Homo sapiens), sequence (P42685 whole entry): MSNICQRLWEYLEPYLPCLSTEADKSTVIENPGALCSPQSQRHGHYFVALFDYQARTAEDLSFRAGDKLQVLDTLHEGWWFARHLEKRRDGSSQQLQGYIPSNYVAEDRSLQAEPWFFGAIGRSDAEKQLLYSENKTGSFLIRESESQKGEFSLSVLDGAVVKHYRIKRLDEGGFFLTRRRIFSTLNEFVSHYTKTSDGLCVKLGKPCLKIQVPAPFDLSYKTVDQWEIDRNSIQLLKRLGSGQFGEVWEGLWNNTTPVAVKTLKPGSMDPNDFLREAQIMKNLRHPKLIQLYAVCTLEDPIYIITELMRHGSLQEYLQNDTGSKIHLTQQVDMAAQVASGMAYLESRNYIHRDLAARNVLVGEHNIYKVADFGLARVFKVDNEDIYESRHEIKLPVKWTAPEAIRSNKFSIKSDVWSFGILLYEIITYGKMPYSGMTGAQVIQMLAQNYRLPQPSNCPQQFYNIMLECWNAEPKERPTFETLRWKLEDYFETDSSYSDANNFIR
In short: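 Single-concentration screen on the Ambit KINOMEscan platform, run against a panel of 250–400 kinases. Per-kinase inhibition was also summarized as S(90), the fraction of kinases inhibited by more than 90%.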

[11] = molecular target: Tyrosine-protein kinase BTK (Homo sapiens) (UniProt Q06187); test: Inhibition of BTK at 1 uM; in short: as §2
Tyrosine-protein kinase BTK (Homo sapiens), sequence (Q06187 whole entry): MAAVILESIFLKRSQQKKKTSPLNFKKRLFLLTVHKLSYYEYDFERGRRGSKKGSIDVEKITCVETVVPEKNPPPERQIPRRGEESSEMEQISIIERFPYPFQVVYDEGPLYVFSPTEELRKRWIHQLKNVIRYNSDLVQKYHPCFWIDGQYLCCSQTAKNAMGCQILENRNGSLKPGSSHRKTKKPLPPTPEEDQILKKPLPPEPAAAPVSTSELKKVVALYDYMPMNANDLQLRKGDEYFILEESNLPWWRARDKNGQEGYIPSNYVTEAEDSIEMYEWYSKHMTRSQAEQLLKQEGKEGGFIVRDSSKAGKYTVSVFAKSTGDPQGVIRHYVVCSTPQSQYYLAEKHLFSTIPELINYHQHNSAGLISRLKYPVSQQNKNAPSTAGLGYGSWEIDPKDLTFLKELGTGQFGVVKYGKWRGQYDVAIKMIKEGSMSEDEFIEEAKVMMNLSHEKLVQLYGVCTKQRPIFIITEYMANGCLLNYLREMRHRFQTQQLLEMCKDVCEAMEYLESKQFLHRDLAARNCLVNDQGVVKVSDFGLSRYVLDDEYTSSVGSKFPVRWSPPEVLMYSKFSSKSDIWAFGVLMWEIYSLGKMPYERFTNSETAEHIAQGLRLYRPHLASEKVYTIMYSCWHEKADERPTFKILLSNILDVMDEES

[12] = test system: Hepatocyte growth factor receptor (Homo sapiens), P08581 [Y1235D]; test: Inhibition of MET Y1235D mutant at 1 uM
[13] = molecular target: Serine/threonine-protein kinase SIK3 (Homo sapiens) (UniProt Q9Y2K2); test: Inhibition of QSK at 1 uM
Serine/threonine-protein kinase SIK3 (Homo sapiens), sequence (Q9Y2K2 whole entry, looked up): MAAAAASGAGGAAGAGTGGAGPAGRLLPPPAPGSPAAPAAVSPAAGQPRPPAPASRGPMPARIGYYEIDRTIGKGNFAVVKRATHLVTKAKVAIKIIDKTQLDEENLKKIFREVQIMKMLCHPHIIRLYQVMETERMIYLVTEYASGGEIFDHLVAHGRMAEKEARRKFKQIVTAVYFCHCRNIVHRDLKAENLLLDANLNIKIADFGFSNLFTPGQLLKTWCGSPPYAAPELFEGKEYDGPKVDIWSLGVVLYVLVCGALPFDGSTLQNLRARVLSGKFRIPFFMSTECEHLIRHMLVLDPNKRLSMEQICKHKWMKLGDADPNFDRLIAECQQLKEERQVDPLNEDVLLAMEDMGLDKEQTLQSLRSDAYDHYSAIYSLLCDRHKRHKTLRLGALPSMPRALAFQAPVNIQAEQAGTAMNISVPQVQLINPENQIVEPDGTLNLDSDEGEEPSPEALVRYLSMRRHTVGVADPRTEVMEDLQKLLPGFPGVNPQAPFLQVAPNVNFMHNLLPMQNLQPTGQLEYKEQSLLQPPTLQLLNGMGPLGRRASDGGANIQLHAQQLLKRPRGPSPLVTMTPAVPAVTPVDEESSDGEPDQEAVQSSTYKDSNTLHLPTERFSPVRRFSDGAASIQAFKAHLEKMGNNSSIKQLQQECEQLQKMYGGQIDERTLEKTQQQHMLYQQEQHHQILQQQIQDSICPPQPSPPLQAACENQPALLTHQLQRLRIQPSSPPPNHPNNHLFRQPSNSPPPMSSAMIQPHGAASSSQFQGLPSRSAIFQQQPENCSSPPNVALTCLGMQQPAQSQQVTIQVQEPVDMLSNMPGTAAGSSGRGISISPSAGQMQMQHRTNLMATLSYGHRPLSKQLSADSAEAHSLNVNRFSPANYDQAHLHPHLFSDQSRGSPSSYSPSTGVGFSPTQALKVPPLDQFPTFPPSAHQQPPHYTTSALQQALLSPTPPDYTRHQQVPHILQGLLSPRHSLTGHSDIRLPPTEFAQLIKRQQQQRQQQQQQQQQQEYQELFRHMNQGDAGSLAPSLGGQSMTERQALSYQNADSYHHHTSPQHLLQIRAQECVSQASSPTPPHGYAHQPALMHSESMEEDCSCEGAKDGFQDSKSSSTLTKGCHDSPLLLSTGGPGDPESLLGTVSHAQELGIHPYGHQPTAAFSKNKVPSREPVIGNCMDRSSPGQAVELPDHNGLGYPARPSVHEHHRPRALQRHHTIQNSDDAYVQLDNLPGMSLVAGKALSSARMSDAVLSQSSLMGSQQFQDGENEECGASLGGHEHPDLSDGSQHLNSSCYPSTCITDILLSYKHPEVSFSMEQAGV

| SMILES | inhibition [1] | inhibition [2] | inhibition [3] | inhibition [4] | inhibition [5] | inhibition [6] | inhibition [7] | inhibition [8] | inhibition [9] | inhibition [10] | inhibition [11] | inhibition [12] | inhibition [13] |
| --- | --- | --- | --- | --- | --- | --- | --- | --- | --- | --- | --- | --- | --- |
| CN1CCN(c2ccc(-c3cnc4c(c3)N(Cc3cc(Cl)ccc3Cl)CCN4)cn2)CC1 | < 50% | < 50% | < 50% | < 50% | < 50% | < 50% | < 50% | < 50% | < 50% | < 50% | < 50% | < 50% | < 50% |
| CN1CCN(c2ccc(-c3cnc4c(c3)N(Cc3cc(Cl)ccc3C(F)(F)F)CCN4)cn2)CC1 | < 50% | < 50% | < 50% | < 50% | < 50% | < 50% | < 50% | < 50% | < 50% | < 50% | < 50% | < 50% | < 50% |
| CN1CCN(c2ccc(-c3cnc4c(c3)N(Cc3c(F)ccc(F)c3Cl)CCN4)cn2)CC1 | < 50% | < 50% | < 50% | < 50% | < 50% | < 50% | < 50% | < 50% | < 50% | 66% | < 50% | 71% | < 50% |
| O=C(c1ccc(-c2cnc3c(c2)N(Cc2cc(Cl)ccc2C(F)(F)F)CCN3)cc1)N1CCC(N2CCCC2)CC1 | – | – | < 50% | – | < 50% | – | 93% | – | < 50% | < 50% | < 50% | – | – |
| COC1CCN(C(=O)c2ccc(-c3cnc4c(c3)N(Cc3cc(Cl)ccc3C(F)(F)F)CCN4)cc2)CC1 | – | – | < 50% | – | < 50% | – | < 50% | – | < 50% | < 50% | < 50% | – | – |
| FC(F)(F)c1ccc(Cl)cc1CN1CCNc2ncc(-c3ccnc(N4CCNCC4)c3)cc21 | < 50% | < 50% | < 50% | < 50% | < 50% | < 50% | < 50% | < 50% | < 50% | < 50% | < 50% | 75% | < 50% |
| CN1CCN(c2ccc(-c3cnc4c(c3)N(Cc3cc(F)ccc3F)CCN4)cn2)CC1 | < 50% | < 50% | < 50% | < 50% | < 50% | < 50% | < 50% | < 50% | < 50% | < 50% | < 50% | < 50% | < 50% |
| O=C(c1ccc(-c2cnc3c(c2)N(Cc2cc(Cl)ccc2C(F)(F)F)CCN3)cc1)N1CCCCC1 | – | – | < 50% | – | < 50% | – | < 50% | – | < 50% | < 50% | < 50% | – | – |
| CC(=O)N1CCN(c2cc(-c3cnc4c(c3)N(Cc3cc(Cl)ccc3C(F)(F)F)CCN4)ccn2)CC1 | < 50% | < 50% | < 50% | < 50% | < 50% | < 50% | < 50% | < 50% | < 50% | < 50% | < 50% | 67% | < 50% |
| O=C(O)c1ccc(-c2cnc3c(c2)N(Cc2cc(Cl)ccc2C(F)(F)F)CCN3)cc1 | – | – | < 50% | – | < 50% | – | < 50% | – | < 50% | < 50% | < 50% | – | – |
